Results as given in ChEMBL document CHEMBL4130512, “Design, synthesis and biological evaluation of novel α-hederagenin derivatives with anticancer activity” (Eur J Med Chem, 2017).
Values belong to the compound of their own block, whether it stands above or below them. Activity calls are given as the source filed them. The rule behind the calls is not given here.

Tests used:
MKN-45 [1] = experiment: Antiproliferative activity against human MKN45 cells assessed as cell viability at 10 uM after 72 hrs by MTT assay relative to control; assay type: functional; details: MKN-45, 72 h, read-out: Activity
Method in brief: (§1)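 Single-concentration MTT screen. Log-phase cells in DMEM with 10% FCS were treated for 72 h in 96-well plates. After MTT and DMSO, absorbance was read at 570 nm. Viability was calculated relative to control as mean ± SD of three independent experiments.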

KB [2] = experiment: Antiproliferative activity against human KB cells assessed as cell viability at 10 uM after 72 hrs by MTT assay relative to control; assay type: functional; details: read-out: Activity; method in brief: as §1
KB [3] = experiment: Antiproliferative activity against human KB cells after 72 hrs by MTT assay; assay type: functional, cell-based
Method in brief: (§2)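 Cells grown in DMEM with 10% heat-inactivated FCS, penicillin and streptomycin, at 37°C in 5% CO₂, and used in log phase. Cells were seeded in 96-well plates and exposed to compound for 72 h. MTT was added, then DMSO, and OD was read at 570 nm. Survival rate was calculated and IC50 taken as 50% growth inhibition.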

[4] = Antiproliferative activity against human KBV cells after 72 hrs by MTT assay; assay type: functional, cell-based; method in brief: as §2
HeLa = experiment: Antiproliferative activity against human HeLa cells after 72 hrs by MTT assay; assay type: functional, cell-based; method in brief: as §2
A549 = experiment: Antiproliferative activity against human A549 cells after 72 hrs by MTT assay; assay type: functional, cell-based; details: A549, 72 h; method in brief: as §2
MKN-45 [5] = experiment: Antiproliferative activity against human MKN45 cells after 72 hrs by MTT assay; assay type: functional, cell-based; details: MKN-45, 72 h; method in brief: as §2
BGC-823 = experiment: Antiproliferative activity against human BGC823 cells after 72 hrs by MTT assay; assay type: functional, cell-based; details: BGC-823, 72 h; method in brief: as §2
AGS = experiment: Antiproliferative activity against human AGS cells after 72 hrs by MTT assay; assay type: functional, cell-based; method in brief: as §2
MKN-45 [6] = experiment: Cell cycle arrest in human MKN45 cells assessed as apoptotic cell accumulation at 10 uM after 24 hrs by propidium iodide staining based flow cytometry (reference value: 1.51%); assay type: functional
Method in brief: (§3)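 MKN45 cells were plated at 2×10⁵ cells/well in 6-well plates and exposed for 24 and 48 h. Cells were harvested, fixed and stained with propidium iodide (50 µg/mL). DNA content was read by FACScan flow cytometry for phase distribution. The sub-G0/G1 fraction was taken as apoptotic.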

MKN-45 [7] = experiment: Cell cycle arrest in human MKN45 cells assessed as accumulation at G1-phase at 10 uM after 24 hrs by propidium iodide staining based flow cytometry (reference value: 67%); assay type: functional; method in brief: as §3
MKN-45 [8] = experiment: Cell cycle arrest in human MKN45 cells assessed as accumulation at S-phase at 10 uM after 24 hrs by propidium iodide staining based flow cytometry (reference value: 15%); assay type: functional; method in brief: as §3
MKN-45 [9] = experiment: Cell cycle arrest in human MKN45 cells assessed as accumulation at G2/M-phase at 10 uM after 24 hrs by propidium iodide staining based flow cytometry (reference value: 19%); assay type: functional; method in brief: as §3
MKN-45 [10] = experiment: Cell cycle arrest in human MKN45 cells assessed as apoptotic cell accumulation at 10 uM after 48 hrs by propidium iodide staining based flow cytometry (reference value: 1.51%); assay type: functional; method in brief: as §3
MKN-45 [11] = experiment: Cell cycle arrest in human MKN45 cells assessed as accumulation at G1-phase at 10 uM after 48 hrs by propidium iodide staining based flow cytometry (reference value: 67%); assay type: functional; method in brief: as §3
MKN-45 [12] = experiment: Cell cycle arrest in human MKN45 cells assessed as accumulation at S-phase at 10 uM after 48 hrs by propidium iodide staining based flow cytometry (reference value: 15%); assay type: functional; method in brief: as §3
MKN-45 [13] = experiment: Cell cycle arrest in human MKN45 cells assessed as accumulation at G2/M-phase at 10 uM after 48 hrs by propidium iodide staining based flow cytometry (reference value: 19%); assay type: functional; method in brief: as §3
MKN-45 [14] = experiment: Induction of apoptosis in human MKN45 cells assessed as increase in cleaved PARP expression at 5 to 10 uM after 48 hrs by Western blot method; assay type: functional, cell-based
Method in brief: (§4)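 MKN45 cells (2×10⁵) were treated with 5 or 10 µM. Lysates were run by electrophoresis and transferred to PVDF. Blots were probed overnight at 4°C for Bax, BCL2, PARP and β-actin (loading control), then with HRP secondary, and detected by ECL. Band density was scored in arbitrary units; three experiments.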

MKN-45 [15] = experiment: Induction of apoptosis in human MKN45 cells assessed as decrease in Bcl2 expression after 24 hrs by Western blot method; assay type: functional, cell-based; method in brief: as §4
MKN-45 [16] = experiment: Induction of mitochondrial membrane potential loss in human MKN45 cells at 5 to 10 uM after 24 hrs by JC-1 staining based flow cytometry; assay type: functional, cell-based
Method in brief: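 MKN45 cells were plated at 2×10⁵ cells/well in 6-well plates and exposed to indicated concentrations for 24 h. They were stained with JC-1 for 20 min, and the change in mitochondrial membrane potential was measured by flow cytometry; three experiments.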

MKN-45 [17] = experiment: Induction of apoptosis in human MKN45 cells assessed as increase in Bax expression at 5 to 10 uM after 24 hrs by Western blot method; assay type: functional, cell-based; method in brief: as §4
MKN-45 [18] = experiment: Induction of apoptosis in human MKN45 cells assessed as increase in Bax/Bcl2 expression ratio at 5 to 10 uM after 24 hrs by Western blot method; assay type: functional, cell-based; method in brief: as §4
MKN-45 [19] = experiment: Antiproliferative activity against human MKN45 cells assessed as cell viability at 100 nM after 72 hrs by MTT assay relative to control; assay type: functional; details: MKN-45, 72 h, read-out: Activity; method in brief: as §1
KB [20] = experiment: Antiproliferative activity against human KB cells assessed as cell viability at 100 nM after 72 hrs by MTT assay relative to control; assay type: functional; details: read-out: Activity; method in brief: as §1

IC50 (KB [3]): 4.75 µM | IC50 (HeLa): 4.22 µM | IC50 (A549): 6.3 µM | IC50 (MKN-45 [5]): 7 µM | IC50 (BGC-823): 5.15 µM | IC50 (AGS): 4.4 µM
Structure (SMILES): CCN/C(=N/CCCN(C)C)OC(=O)c1ccccc1C(=O)OC[C@]1(C)C(=O)CC[C@@]2(C)[C@H]1CC[C@]1(C)[C@@H]2CC=C2[C@@H]3CC(C)(C)CC[C@]3(C(=O)OCc3ccccc3)CC[C@]21C
viability at 10 µM (MKN-45 [1]): 7% | viability at 10 µM (KB [2]): 26% | IC50 [4]: 8.05 µM | Activity (MKN-45 [6]): 2.47% | Activity (MKN-45 [7]): 68% | Activity (MKN-45 [8]): 11% | Activity (MKN-45 [9]): 21% | Activity (MKN-45 [10]): 38.68% | Activity (MKN-45 [11]): 54% | Activity (MKN-45 [12]): 16% | Activity (MKN-45 [13]): 31% | Activity (MKN-45 [14]): Active | Activity (MKN-45 [15]): Dose-dependent effect | Activity (MKN-45 [16]): Active | Activity (MKN-45 [17]): Active | Activity (MKN-45 [18]): Active

IC50 (KB [3]): 54.4 µM | IC50 (HeLa): 54 µM | IC50 (A549): > 100 µM | IC50 (MKN-45 [5]): 53.7 µM | IC50 (BGC-823): 52.1 µM | IC50 (AGS): 36.1 µM
Structure (SMILES): CC1(C)CC[C@]2(C(=O)O)CC[C@]3(C)C(=CC[C@@H]4[C@@]5(C)CC[C@H](O)[C@@](C)(CO)[C@@H]5CC[C@]43C)[C@@H]2C1 [HEDERAGENIN]
viability at 10 µM (MKN-45 [1]): 75% | viability at 10 µM (KB [2]): 81% | IC50 [4]: > 100 µM | Activity (MKN-45 [6]): 1.44% | Activity (MKN-45 [7]): 69% | Activity (MKN-45 [8]): 14% | Activity (MKN-45 [9]): 17% | Activity (MKN-45 [10]): 5.87% | Activity (MKN-45 [11]): 63% | Activity (MKN-45 [12]): 12% | Activity (MKN-45 [13]): 25%

Structure (SMILES): CC1(C)CC[C@]2(C(=O)OCc3ccccc3)CC[C@]3(C)C(=CC[C@@H]4[C@@]5(C)CCC(=O)[C@@](C)(COC(=O)CCC(=O)Oc6ccc(CCO[N+](=O)[O-])cc6)[C@@H]5CC[C@]43C)[C@@H]2C1
viability at 10 µM (MKN-45 [1]): 100% | viability at 10 µM (KB [2]): 53%

Structure (SMILES): CC1(C)CC[C@]2(C(=O)OCc3ccccc3)CC[C@]3(C)C(=CC[C@@H]4[C@@]5(C)CCC(=O)[C@@](C)(COC(=O)c6ccccc6C(=O)Nc6cccc(N)c6)[C@@H]5CC[C@]43C)[C@@H]2C1
viability at 10 µM (MKN-45 [1]): 93% | viability at 10 µM (KB [2]): 62%

Structure (SMILES): CC1(C)CC[C@]2(C(=O)OCc3ccccc3)CC[C@]3(C)C(=CC[C@@H]4[C@@]5(C)CCC(OC(=O)CCCCO[N+](=O)[O-])[C@@](C)(COC(=O)CCCCO[N+](=O)[O-])[C@@H]5CC[C@]43C)[C@@H]2C1 (some centres not stated)
viability at 10 µM (MKN-45 [1]): 97% | viability at 10 µM (KB [2]): 58%

Structure (SMILES): CC(=O)O[C@H]1C(=O)[C@@]2(C)[C@H]([C@H](OC(=O)c3ccccc3)[C@]3(O)C[C@H](OC(=O)[C@H](O)[C@@H](NC(=O)c4ccccc4)c4ccccc4)C(C)=C1C3(C)C)[C@]1(OC(C)=O)CO[C@@H]1C[C@@H]2O [PACLITAXEL]
viability at 0.1 µM (MKN-45 [19]): 23% | viability at 0.1 µM (KB [20]): 15%

Structure (SMILES): CC1(C)CC[C@]2(C(=O)OCc3ccccc3)CC[C@]3(C)C(=CC[C@@H]4[C@@]5(C)Cc6nccnc6[C@@](C)(COC(=O)CCCCO[N+](=O)[O-])[C@@H]5CC[C@]43C)[C@@H]2C1
viability at 10 µM (MKN-45 [1]): 89% | viability at 10 µM (KB [2]): 59%

Structure (SMILES): CC1(C)CC[C@]2(C(=O)OCc3ccccc3)CC[C@]3(C)C(=CC[C@@H]4[C@@]5(C)Cc6nccnc6[C@@](C)(COC(=O)CCCCCO[N+](=O)[O-])[C@@H]5CC[C@]43C)[C@@H]2C1
viability at 10 µM (MKN-45 [1]): 84% | viability at 10 µM (KB [2]): 63%

Structure (SMILES): CC1(C)CC[C@]2(C(=O)OCc3ccccc3)CC[C@]3(C)C(=CC[C@@H]4[C@@]5(C)Cc6nccnc6[C@@](C)(COC(=O)CCC(=O)OCCc6ccc(OCCO[N+](=O)[O-])cc6)[C@@H]5CC[C@]43C)[C@@H]2C1
viability at 10 µM (MKN-45 [1]): 93% | viability at 10 µM (KB [2]): 50%

Structure (SMILES): CC1(C)CC[C@]2(C(=O)OCc3ccccc3)CC[C@]3(C)C(=CC[C@@H]4[C@@]5(C)Cc6nccnc6[C@@](C)(COC(=O)c6ccccc6C(=O)Oc6ccc(CCO[N+](=O)[O-])cc6)[C@@H]5CC[C@]43C)[C@@H]2C1
viability at 10 µM (MKN-45 [1]): 78% | viability at 10 µM (KB [2]): 49%

Structure (SMILES): CC1(C)CC[C@]2(C(=O)OCc3ccccc3)CC[C@]3(C)C(=CC[C@@H]4[C@@]5(C)CCC(=O)[C@@](C)(COC(=O)c6ccccc6C(=O)OCCc6ccc(OCCO[N+](=O)[O-])cc6)[C@@H]5CC[C@]43C)[C@@H]2C1
viability at 10 µM (MKN-45 [1]): 89% | viability at 10 µM (KB [2]): 67%
